The subject of data set [1] is SKPT cells. The experiment in a line: Effect of potential inhibitors on basolateral uptake of carnosine. It is filed as in vitro ADME, rat. The following applies: inhibitor 1 mM; 15-min uptake, basolateral pH 7.4. An outline of the steps: (§1)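 Measured 15-min uptake at 37°C of [3H]substrate (with [14C]mannitol correction) from the apical or basolateral side, co-incubated with or without test compounds (PEPT2 and PHT1 substrates, unlabelled substrate, a cephalosporin). Apical buffer was pH 6.0 and basolateral pH 7.4. Test compounds were 1 mM for basolateral uptake. Results were compared with control by ANOVA and Dunnett's test. n=3–6.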

Data set [2] concerns SKPT cells. The data set is described as follows: Effect of potential inhibitors on apical uptake of carnosine. It is filed as in vitro ADME, rat. The conditions noted are these: 15-min uptake, apical pH 6.0; for reduction of apical uptake of carnosine: inhibitor 1 and 2 mM. Summed up: as §1
Data set [3] has as its system SKPT cells. The data set is described as follows: Proton. It is filed as in vitro ADME, rat. The conditions noted are these: 15-min uptake, 10 µM, donor pH 5.5 to 7.4, basolateral pH 7.4. Summed up:
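The donor-side pH was varied from 5.5 to 7.4 while the opposite side was held at pH 7.4 (apical uptake) or pH 6.0 (basolateral uptake). Uptake of 10 µM [3H]substrate was measured over 15 min at 37°C. Values were compared with pH 7.4 by ANOVA and Dunnett's test. n=3–6.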

Data set [4] can be described thus: Carnosine transepithelial transport across SKPT cell monolayers. It is filed as in vitro ADME, rat. The conditions noted are these: rat, basolateral-to-apical transcellular flux relative to apical-to-basolateral flux, 10 µM carnosine. Summed up: (§2)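 Filter-grown SKPT monolayers with apical pH 6.0 (MES/Tris) and basolateral pH 7.4 (HEPES/Tris) buffers at 37°C. 10 µM [3H]substrate with [14C]mannitol was placed in the apical or basolateral donor side. Receiver aliquots were taken over time for scintillation counting. Paracellular flux was corrected with mannitol, and clearances were obtained from flux relative to the 10 µM donor concentration. n=3–5.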

The test system of data set [5] is SKPT cells. Described as above. Format: in vitro ADME, rat. The conditions noted are these: 10 µM in donor compartment, slope of transport vs time. An outline of the steps:
as §2

Data set [6] addresses T1, PEPT2 (Rattus norvegicus, UniProt Q63424).
T1 sequence (Q63424 1-729): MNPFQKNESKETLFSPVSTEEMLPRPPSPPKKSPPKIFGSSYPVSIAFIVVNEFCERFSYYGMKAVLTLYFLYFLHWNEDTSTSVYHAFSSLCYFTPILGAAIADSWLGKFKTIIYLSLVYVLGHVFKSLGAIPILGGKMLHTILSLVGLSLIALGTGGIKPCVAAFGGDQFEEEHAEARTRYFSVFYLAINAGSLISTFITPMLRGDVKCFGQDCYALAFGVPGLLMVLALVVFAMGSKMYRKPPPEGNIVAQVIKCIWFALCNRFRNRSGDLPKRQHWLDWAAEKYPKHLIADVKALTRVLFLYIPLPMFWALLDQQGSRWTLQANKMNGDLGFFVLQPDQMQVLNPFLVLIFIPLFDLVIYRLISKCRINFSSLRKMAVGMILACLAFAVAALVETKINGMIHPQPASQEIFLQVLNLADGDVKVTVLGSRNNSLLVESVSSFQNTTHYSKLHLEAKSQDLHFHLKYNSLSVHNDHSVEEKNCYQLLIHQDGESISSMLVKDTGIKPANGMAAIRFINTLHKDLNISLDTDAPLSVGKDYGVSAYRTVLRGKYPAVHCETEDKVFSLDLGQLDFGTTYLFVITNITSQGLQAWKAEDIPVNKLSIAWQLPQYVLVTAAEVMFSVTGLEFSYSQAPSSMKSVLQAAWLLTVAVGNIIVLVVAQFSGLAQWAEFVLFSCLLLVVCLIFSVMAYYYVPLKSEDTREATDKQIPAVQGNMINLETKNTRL
The following applies: read-out: Km, PEPT2-mediated uptake; rat neonatal astrocytes; cited from earlier work.

In another data set the test system is basolateral transporter. The data set is described as follows: Concentration-dependent basolateral uptake of carnosine. Format: in vitro ADME, rat.
Data set [7] relates to SKPT cells. The data set is described as follows: Cellular compartment model: influx and efflux clearances of carnosine. Format: in vitro ADME, rat. Summed up:
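A three-compartment (apical, cellular, basolateral) mass-balance model gave influx and efflux clearances (µl/min/mg protein). Transepithelial clearances came from 10 µM donor flux experiments. Each influx clearance equals the transcellular clearance divided by the steady-state fraction effluxed to the opposite compartment. These fractions came from efflux studies after 2 h apical loading.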

Data set [8] concerns the target T1, PEPT2. The conditions noted are these: read-out: Km, PEPT2-mediated uptake; rat choroid plexus whole tissue; cited from earlier work.
Data set [9] deals with SKPT cells. The data set is described as follows: Carnosine intracellular accumulation. It is filed as in vitro ADME, rat. An outline of the steps: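 Rat kidney proximal tubule cells (SV40-transformed) grown on collagen-coated filter inserts and used 4 days after seeding, with no antibiotics for the final 24 h and monolayer resistance checked. Cells were preincubated 10 min at 37°C with apical pH 6.0 and basolateral pH 7.4 buffer. 10 µM [3H]substrate plus [14C]mannitol was added to one side, 37°C timed incubations. Cells washed with ice-cold buffer, solubilised (NaOH/SDS), counted. Values normalised to protein and mannitol-corrected. Concentration ratio used intracellular volume from 3-O-methyl-D-glucose uptake (1–10 mM, 300 min, phloridzin). n=3–5.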

Data set [10] has as its system SKPT cells. The experiment in a line: Substrate stability studies in SKPT compartments. It is filed as in vitro ADME, rat. An outline of the steps: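 10 µM [3H]substrate applied apically or basolaterally (apical pH 6.0, basolateral pH 7.4) for 5–300 min at 37°C. Donor and receiver media were collected. Cells were washed, sonicated in water, extracted with an equal volume of acetonitrile, and centrifuged at 14,000 g for 10 min at 4°C. Reversed-phase C18 HPLC used isocratic 0.1 M NaH2PO4/0.075% heptafluorobutyric acid at 1 ml/min. Stability was taken from recovery and histidine appearance. n=3.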

A short description of data set [11]: pKa and fractional ionization of carnosine. Format: physicochemical.
Data set [12] deals with rat choroid plexus primary cell cultures. The following applies: cited from earlier work.
The target in data set [13] is T1, PEPT2. The data set is described as follows: Concentration-dependent apical uptake of carnosine. It is filed as in vitro ADME. The following applies: 1–500 µM carnosine, 15-min uptake, pH 6.0.
Data set [14] concerns SKPT cells. The data set is described as follows: Efflux studies after 2 hr apical preloading of SKPT monolayers. It is filed as in vitro ADME, rat. Summed up:
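Monolayers loaded apically with 10 µM [3H]substrate and [14C]mannitol for 2 h at 37°C, then washed four times with ice-cold buffer. Substrate-free buffer was added to both sides (apical pH 6.0, basolateral pH 7.4) at 37°C. Apical (100 µl) and basolateral (300 µl) samples were taken at set times and replaced. Radioactivity is expressed as percent of cell content after loading. n=3–5.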

Data set [15] deals with SKPT cells. The following applies: cited from earlier work.
Substrate in data set [16]: NCCC(=O)N[C@@H](Cc1cnc[nH]1)C(=O)O
The data set is described as follows: Concentration-dependent apical uptake of carnosine. It is filed as in vitro ADME, rat. The conditions noted are these: other: 1–500 µM carnosine, 15-min uptake, pH 6.0, 37.0 °C.

The mark [17] stands for this setting: at 60 min, after 2 hr apical preloading with 10 µM.
Setting [18] is: single exponential fit of efflux-time profile.

The values below come from PMC2913304 (Pharmaceutical research, 2008).

Like-named read-outs stand apart in the source and are kept apart here. Non-standard residues stand in square brackets, D forms with d. Residues, ends and D or L forms follow the SMILES beside them. Sar = CNCC(=O)O

Consider `N[C@@H](Cc1c[nH]cn1)C(=O)O` [histidine, L-histidine], for which the “effect on basolateral uptake of carnosine” value in the data set on SKPT cells [1] is “unaffected”. The “effect on apical uptake of carnosine” value in the data set on SKPT cells [2] (inhibitor 1, 2 and 5 mM) is given as “unaffected”.

Turning to `CC1=C(C(=O)O)N2C(=O)[C@@H](NC(=O)[C@H](N)c3ccc(O)cc3)[C@H]2SC1` [cefadroxil], the “reduction of basolateral uptake of carnosine” value in the data set with SKPT cells [1] was 90–99%.

Consider `NCCC(=O)N[C@@H](Cc1cnc[nH]1)C(=O)O` [carnosine, β-alanyl-L-histidine], for which the “pH of maximal apical uptake” value in the data set with SKPT cells [3] was 6.5. Besides, the efflux ratio (in general, the permeability from basolateral to apical divided by that in the opposite direction, in the common usage) at 10 µM in [4] was roughly 2. In the data set with SKPT cells [5], this molecule displayed an A-to-B transepithelial rate of 1.99 pmol/min/mg protein and a B-to-A transepithelial rate of 3.74 pmol/min/mg protein. Also, the Km – broadly, the substrate concentration at which the rate is half of its maximum – at PEPT2 [6] was 43 µM. Further, the “Vmax, basolateral membrane uptake” value in the data set with basolateral transporter (1–500 µM carnosine, 15-min uptake, pH 7.4) amounted to 27.4±1.3 pmol/mg/15min. In addition, in the data set on basolateral transporter (Km comparison), the “lower affinity of basolateral transporter compared to apical transporter” value turned out to be 2 fold. For the same molecule, the “lower capacity of basolateral transporter compared to apical transporter” value in the data set with basolateral transporter (Vmax comparison) stood at 24 fold. In addition, in the data set with SKPT cells [7], the CLBC/CLCA ratio worked out at 0.8, the CLBC/CLCB ratio was determined as 32 and the CLCB/CLAC ratio is 0.004. Moreover, on PEPT2 [8], the Km was 39 µM. Besides, the “reduction of basolateral uptake of carnosine” value in the data set on SKPT cells [1] was 90–99%. For the same molecule, in the data set on SKPT cells [9] (10 µM carnosine), the “time over which uptake was linear, apical surface” value was 60 min and the “time over which uptake was linear, basolateral surface” value came to 30 min. In addition, the “basolateral uptake plateau value” in the data set with SKPT cells [9] (10 µM carnosine introduced from basolateral compartment) was found to be 15 pmol/mg protein. The “apical uptake plateau value” in the data set with SKPT cells [9] (10 µM carnosine, at 180–300 min) is recorded as “approximately 220 pmol/mg protein”. Moreover, in the data set on SKPT cells [9] (10 µM extracellular), the “intracellular to extracellular concentration ratio, basolateral introduction” value was found to be 0.8. Besides, the “intracellular to extracellular concentration ratio, apical introduction” value in the data set with SKPT cells [9] (10 µM extracellular, intracellular volume 2.0 µl/mg protein) was determined as 11. In the data set on SKPT cells [10] (apical or basolateral donor side, up to 300 min of incubation), the “stability in donor compartment” value is “remained intact”. Moreover, the “intact in intracellular compartment at 60 min” value with SKPT cells [10] (intracellular compartment, 60 min) is listed as “about 87%”. In the data set with SKPT cells [10] (intracellular compartment, 300 min), the “intact in intracellular compartment at 300 min” value was 81%. The “intact in intracellular compartment, first 15 min” value with SKPT cells [10] (intracellular compartment, first 15 min of incubation) is recorded as greater than 94%. Further, the “ionized (NH3+) at pH 5.5” value in data set [11] (pH 5.5) was 95%. The “ionized (NH3+) at pH 6.5” value in data set [11] (pH 6.5) stood at 65%. In addition, the “ionized (NH3+) at pH 7.4” value in [11] (pH 7.4) is recorded as 15–20%. For the same molecule, in [12], the “apical efflux relative to basolateral efflux” value is on record as “about 4 times” and the “intracellular to extracellular concentration ratio” value is reported as “approximately 135”. Besides, the “reduction of apical uptake of carnosine” value in the data set with SKPT cells [2] worked out at 96%. Besides, on PEPT2 [13], the “Vmax, apical membrane uptake” value is recorded as 659±27 pmol/mg/15min. Further, the “cell-to-apical efflux relative to cell-to-basolateral efflux” value in the data set on SKPT cells [14] (SKPT cells) is reported as “about 10 times”. Further, in the data set on SKPT cells [14] (setting [17]), the “carnosine effluxed from cell to apical compartment” value was “about 40%” and the “carnosine effluxed from cell to basolateral compartment” value is on record as “about 4%”. Moreover, in the data set on SKPT cells [14] (single exponential fit), the “fefflux.A (fraction effluxed to apical compartment at steady state)” value amounted to 0.66 and the “fefflux.B (fraction effluxed to basolateral compartment at steady state)” value amounted to 0.047. In addition, in the data set on SKPT cells [14] (setting [18]), the “carnosine effluxed from cellular to apical compartment at steady state” value came out at 66% and the “carnosine effluxed to basolateral compartment at steady state” value worked out at 4.7%.

Consider `CN(CC(=O)O)C(=O)CN` [GlySar, glycylsarcosine] (H-Gly-[Sar]-OH), for which the “apical uptake relative to basolateral uptake” value in the data set on SKPT cells [15] (ref 37) was “about 5 ×”. Further, in the data set with SKPT cells [15] (ref 38), the “apical uptake relative to basolateral uptake” value is reported as “about 3.5 ×” and the “apical-to-basolateral transepithelial flux higher than reverse flux” value is reported as 28%. The “reduction of basolateral uptake of carnosine” value in the data set on SKPT cells [1] is given as 90–99%. The “reduction of apical uptake of carnosine” value in the data set on SKPT cells [2] amounted to 90%.

B1: PEPT2 (Rattus norvegicus) (protein)
chain: T1 sequence (Q63424 1-729)
As to B1, the Km in [16] was found to be 49 ± 8 µM.
